Measured values published in ChEMBL document CHEMBL3244146, “Pyranenamines: a new series of antiallergic compounds” (1979).

Tests used:
Rattus norvegicus [1] = assay: Antiallergic activity in rat assessed as inhibition of egg albumin-induced passive cutaneous anaphylaxis at 5 mg/kg, iv treated for 30 secs followed by egg albumin-challenge measured after 30 mins relative to control; type: functional; details: 0.5 h
Rattus norvegicus [2] = assay: Antiallergic activity in rat assessed as inhibition of egg albumin-induced passive cutaneous anaphylaxis at 10 mg/kg, iv treated for 30 secs followed by egg albumin-challenge measured after 30 mins relative to control; type: functional; details: 0.5 h
Lung [3] = assay: Antiallergic activity in passively sensitized albino rat lungs assessed as inhibition of antigen-induced histamine release at 1.6 x 10^-4 M by fluorometric analysis relative to control; type: functional
Procedure, shortened: (§1)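 Fragmented lung from adult male Charles River albino rats, passively sensitized, then antigen-challenged with compound present; released histamine measured fluorometrically; inhibition reported relative to control, with replicate count given as number of separate lung preparations.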

Lung [4] = assay: Antiallergic activity in passively sensitized albino rat lungs assessed as inhibition of antigen-induced histamine release at 6.6 x 10^-6 M by fluorometric analysis relative to control; type: functional; procedure, shortened: as §1
Lung [5] = assay: Antiallergic activity in passively sensitized albino rat lungs assessed as inhibition of antigen-induced histamine release at 6.6 x 10^-7 M by fluorometric analysis relative to control; type: functional; procedure, shortened: as §1
[6] = Antiallergic activity in passively sensitized rhesus monkey lungs assessed as inhibition of antigen-induced histamine release at 1.6 x 10^-4 M by fluorometric analysis relative to control; type: functional, Macaca mulatta, Lung
Procedure, shortened: (§2)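 Passively sensitized fragmented lung from a young adult male rhesus monkey, challenged with IgE-antihuman IgE; histamine release measured fluorometrically and SRS-A estimated by guinea pig ileum bioassay; inhibition relative to control; replicates given as number of separate lung preparations.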

[7] = Antiallergic activity in passively sensitized rhesus monkey lungs assessed as inhibition of antigen-induced histamine release at 3.3 x 10^-5 M by fluorometric analysis relative to control; type: functional, Macaca mulatta, Lung; procedure, shortened: as §2
[8] = Antiallergic activity in passively sensitized rhesus monkey lungs assessed as inhibition of antigen-induced histamine release at 6.6 x 10^-6 M by fluorometric analysis relative to control; type: functional, Macaca mulatta, Lung; procedure, shortened: as §2
[9] = Antiallergic activity in passively sensitized rhesus monkey lungs assessed as inhibition of antigen-induced slow reacting substance of anaphylaxis release at 1.6 x 10^-4 M relative to control; type: functional, Macaca mulatta, Lung; procedure, shortened: as §2
[10] = Antiallergic activity in passively sensitized rhesus monkey lungs assessed as inhibition of antigen-induced slow reacting substance of anaphylaxis release at 3.3 x 10^-5 M relative to control; type: functional, Macaca mulatta, Lung; procedure, shortened: as §2
[11] = Antiallergic activity in passively sensitized rhesus monkey lungs assessed as inhibition of antigen-induced slow reacting substance of anaphylaxis release at 6.6 x 10^-6 M relative to control; type: functional, Macaca mulatta, Lung; procedure, shortened: as §2
Rattus norvegicus [12] = assay: Antiallergic activity in iv dosed rat assessed as inhibition of egg albumin-induced passive cutaneous anaphylaxis treated for 30 secs followed by egg albumin-challenge measured after 30 mins; type: functional; details: 0.5 h, read-out: ID50 (the source's name)
Rattus norvegicus [13] = assay: Antiallergic activity in po dosed rat assessed as inhibition of egg albumin-induced passive cutaneous anaphylaxis treated for 15 mins followed by egg albumin-challenge measured after 30 mins; type: functional; details: read-out: ID50 (the source's name)
Procedure, shortened: (§3)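 Oral PCA in rats: intradermal antiserum at four back sites (dose giving ~12×12 mm wheal), compound po 48 h later, 15 min before iv challenge with 0.5 mL saline containing 5 mg Evans blue plus 5 mg egg albumin; skin bluing read 30 min after challenge on two axes per wheal; six rats per dose versus ≥6 vehicle controls; percent inhibition from mean wheal size, one-sided t test.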

Rattus norvegicus [14] = assay: Antiallergic activity in rat assessed as inhibition of egg albumin-induced passive cutaneous anaphylaxis at 25 mg/kg, po treated for 15 mins followed by egg albumin-challenge measured after 30 mins relative to control; type: functional; procedure, shortened: as §3
Lung [15] = assay: Antiallergic activity in passively sensitized albino rat lungs assessed as inhibition of antigen-induced histamine release at 1 x 10^-5 M by fluorometric analysis relative to control; type: functional; procedure, shortened: as §1
Lung [16] = assay: Antiallergic activity in passively sensitized albino rat lungs assessed as inhibition of antigen-induced histamine release at 1 x 10^-6 M by fluorometric analysis relative to control; type: functional; procedure, shortened: as §1
Lung [17] = assay: Antiallergic activity in passively sensitized albino rat lungs assessed as inhibition of antigen-induced histamine release at 1 x 10^-7 M by fluorometric analysis relative to control; type: functional; procedure, shortened: as §1
Lung [18] = assay: Antiallergic activity in passively sensitized albino rat lungs assessed as inhibition of antigen-induced histamine release at 1 x 10^-8 M by fluorometric analysis relative to control; type: functional; procedure, shortened: as §1
Rattus norvegicus [19] = assay: Antiallergic activity in rat assessed as inhibition of egg albumin-induced passive cutaneous anaphylaxis at 50 mg/kg, po treated for 15 mins followed by egg albumin-challenge measured after 30 mins relative to control; type: functional; procedure, shortened: as §3
[20] = Antiallergic activity in passively sensitized rhesus monkey lungs assessed as inhibition of antigen-induced histamine release at 1 x 10^-4 M by fluorometric analysis relative to control; type: functional, Macaca mulatta, Lung; procedure, shortened: as §2
[21] = Antiallergic activity in passively sensitized rhesus monkey lungs assessed as inhibition of antigen-induced slow reacting substance of anaphylaxis release at 1 x 10^-4 M relative to control; type: functional, Macaca mulatta, Lung; procedure, shortened: as §2

Structure (SMILES): COc1ccc(N/C(C)=C2\C(=O)OC(=O)C(C(C)=O)=C2O)cc1
- inhibition in vivo at 5 mg/kg (Rattus norvegicus [1]): 27%

Structure (SMILES): CC(=O)C1=C(O)/C(=C(\C)Nc2ccccc2Cl)C(=O)OC1=O
- inhibition in vivo at 10 mg/kg (Rattus norvegicus [2]): 36%

Structure (SMILES): COc1ccc(N(C)/C(C)=C2\C(=O)OC(=O)C(C(C)=O)=C2O)cc1
- inhibition in vivo at 5 mg/kg (Rattus norvegicus [1]): 37%

Structure (SMILES): CC(=O)C1=C(O)/C(=C(\C)Nc2ccc(O)cc2)C(=O)OC1=O
- inhibition (INH) (Lung [3]): 45%
- inhibition (INH) (Lung [4]): 44%
- inhibition (INH) (Lung [5]): 34%
- inhibition (INH) [6]: 59%
- inhibition (INH) [7]: 50%
- inhibition (INH) [8]: 18%
- inhibition (INH) [9]: 51%
- inhibition (INH) [10]: 33%
- inhibition (INH) [11]: 8.6%
- ED50 (Rattus norvegicus [12]): 1.3 mg/kg
- ED50 (Rattus norvegicus [13]): 29 mg/kg

Structure (SMILES): CC(=O)C1=C(O)/C(=C(\C)Nc2ccc(F)cc2)C(=O)OC1=O
- inhibition in vivo at 10 mg/kg (Rattus norvegicus [2]): 54%

Structure (SMILES): CCCC(=O)c1c(O)oc(=O)c(C(=O)CCC)c1O
- inhibition in vivo at 10 mg/kg (Rattus norvegicus [2]): 3%

Structure (SMILES): CC(=O)C1=C(O)/C(=C(\C)Nc2cccc(NS(=O)(=O)c3ccccc3)c2)C(=O)OC1=O
- ED50 (Rattus norvegicus [12]): 1.3 mg/kg
- inhibition in vivo at 25 mg/kg (Rattus norvegicus [14]): 7%

Structure (SMILES): CCCCCCC(=O)c1c(O)oc(=O)c(C(=O)CCCCCC)c1O
- inhibition in vivo at 10 mg/kg (Rattus norvegicus [2]): 27%

Structure (SMILES): CCC(=O)Nc1cc(N/C(C)=C2\C(=O)OC(=O)C(C(C)=O)=C2O)ccc1O
- inhibition (INH) (Lung [15]): 65%
- inhibition (INH) (Lung [16]): 66%
- inhibition (INH) (Lung [17]): 70%
- inhibition (INH) (Lung [18]): 41%
- ED50 (Rattus norvegicus [12]): 0.4 mg/kg
- ED50 (Rattus norvegicus [13]): 0.6 mg/kg

Structure (SMILES): CC(=O)C1=C(O)/C(=C(\C)Nc2cc(N)cc(N)c2)C(=O)OC1=O
- ED50 (Rattus norvegicus [12]): 0.5 mg/kg
- ED50 (Rattus norvegicus [13]): 0.9 mg/kg

Structure (SMILES): CCC(=O)Nc1cccc(N/C(C)=C2\C(=O)OC(=O)C(C(C)=O)=C2O)c1
- ED50 (Rattus norvegicus [12]): 0.2 mg/kg
- inhibition in vivo at 25 mg/kg (Rattus norvegicus [14]): 70%

Structure (SMILES): CC(=O)C1=C(O)/C(=C(\C)N(C)c2ccc(O)cc2)C(=O)OC1=O
- inhibition in vivo at 5 mg/kg (Rattus norvegicus [1]): 42%

Structure (SMILES): CCC(=O)Nc1cc(NC(=O)CC)cc(N/C(C)=C2\C(=O)OC(=O)C(C(C)=O)=C2O)c1
- ED50 (Rattus norvegicus [12]): 0.003 mg/kg
- inhibition in vivo at 50 mg/kg (Rattus norvegicus [19]): 14%

Structure (SMILES): CCC(=O)c1c(O)oc(=O)c(C(=O)CC)c1O
- inhibition in vivo at 10 mg/kg (Rattus norvegicus [2]): 39%

Structure (SMILES): CC(=O)C1=C(O)/C(=C(\C)Nc2ccccc2)C(=O)OC1=O
- inhibition in vivo at 10 mg/kg (Rattus norvegicus [2]): 76%

Structure (SMILES): CC(=O)C1=C(O)/C(=C(\C)Nc2c(Cl)cccc2Cl)C(=O)OC1=O
- inhibition in vivo at 10 mg/kg (Rattus norvegicus [2]): 3%

Structure (SMILES): CCCC(=O)Nc1cc(NC(=O)CCC)cc(N/C(C)=C2\C(=O)OC(=O)C(C(C)=O)=C2O)c1
- ED50 (Rattus norvegicus [12]): 0.05 mg/kg
- inhibition in vivo at 25 mg/kg (Rattus norvegicus [14]): 7%

Structure (SMILES): CC(=O)C1=C(O)/C(=C(\C)Nc2ccc(Cl)cc2)C(=O)OC1=O
- inhibition in vivo at 10 mg/kg (Rattus norvegicus [2]): 84%

Structure (SMILES): CC(=O)Nc1cc(N)cc(N/C(C)=C2\C(=O)OC(=O)C(C(C)=O)=C2O)c1
- inhibition (INH) [20]: 17%
- inhibition (INH) [21]: 8%
- ED50 (Rattus norvegicus [12]): 0.1 mg/kg
- inhibition in vivo at 25 mg/kg (Rattus norvegicus [14]): 11%

Structure (SMILES): CC(=O)C1=C(O)/C(=C(\C)Nc2cccc(NC(=O)C(O)CO)c2)C(=O)OC1=O (stereo unspecified)
- ED50 (Rattus norvegicus [12]): 0.05 mg/kg
- inhibition in vivo at 25 mg/kg (Rattus norvegicus [14]): 55%

Structure (SMILES): CC(=O)C1=C(O)/C(=C(\C)Nc2cccc(NC(=O)C(=O)C(=O)O)c2)C(=O)OC1=O
- ED50 (Rattus norvegicus [12]): 0.03 mg/kg
- inhibition in vivo at 25 mg/kg (Rattus norvegicus [14]): 21%
